One experiment deals with Botrytis cinerea. The experiment can be described thus: Antifungal activity against Botryotinia fuckeliana in cucumber seedlings assessed as reduction in gray mold measured after 4 days by pot test. In kind it is functional. The procedure, abridged:
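Emulsifiable-concentrate formulations were diluted in water and foliar-sprayed to run-off onto cotyledon-stage seedlings. Plants were held 1 day in the greenhouse, then inoculated with agar gel carrying B. cinerea and kept 4 more days at 20°C, humid and dark. Infection degree was scored against untreated controls. pED50 is the negative log of the molar concentration giving 50% control.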

For a further experiment, the system named is Blumeria graminis. The experiment can be described thus: Antifungal activity against Blumeria graminis in wheat seedlings assessed as reduction in powdery mildew at 20 degC measured after 10 days by pot test. The class given is functional.

The structures appear in SMILES notation.

For `CC(C)(C)/C(=C/c1ccccc1)C(=O)n1ccnc1`, the pED50 with Botrytis cinerea is listed as 3.4; with Blumeria graminis, 4.17.

Take `CC(C)(C)/C(=C/c1ccc(C(F)(F)F)cc1)C(=O)n1ccnc1`: the pED50 with Botrytis cinerea was 3.04; with Blumeria graminis it was 4.19.

For the compound `CC(C)(C)/C(=C/c1ccc(C#N)cc1)C(=O)n1ccnc1`, the pED50 in the experiment with Botrytis cinerea is 4.4; with Blumeria graminis, 5.89.

As for `Cc1ccc(/C=C(\C(=O)n2ccnc2)C(C)(C)C)cc1`, the pED50 in the experiment on Botrytis cinerea is given as 3.43; in the experiment with Blumeria graminis, 3.92.

For the compound `CC(C)(C)/C(=C\c1ccc(Cl)cc1)C(=O)n1ccnc1`, the values for the pED50 in the experiment on Botrytis cinerea and in the experiment on Blumeria graminis were 2.92 and 3.52, respectively.

Consider `CC(C)(C)/C(=C/c1ccc(Cl)cc1)C(=O)n1ccnc1`, for which the figures for the pED50 with Botrytis cinerea and in the experiment with Blumeria graminis were 4.82 and 5.92, respectively.

With `CC(C)(C)/C(=C/c1ccc(Br)cc1)C(=O)n1ccnc1`, the figures for the pED50 in the experiment with Botrytis cinerea and with Blumeria graminis were 4.63 and 5.96, respectively.
